The text below walks through data of ChEMBL document CHEMBL1833955, “Optimization of (arylpiperazinylbutyl)oxindoles exhibiting selective 5-HT₇ receptor antagonist activity” (J Med Chem, 2011).

For orientation: inhibition means the share of the control response that was lost under treatment. Read a low inhibition as a weak effect. One may read the Ki as the dissociation constant of the complex between target and ligand, obtained from inhibition or displacement. Read a low Ki as a stronger hold on the target.

Series [1] in a line: Plasma concentration in NMRI mouse at 3 mg/kg, ip after 30 mins by HPLC-MS/MS analysis. The series is classed as ADME, organism-based. Also on record: dose 3 mg/kg, route intraperitoneal. The method in brief:
(§1)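 Male NMRI mice, 25–30 g, given four compounds together ip as a cassette suspension in 0.4% methyl cellulose (n = 3/dose). After 30 min, vena cava blood and brain collected. Brain homogenised in 4 volumes of water; samples extracted with acetonitrile–water 3:1 and analysed by gradient HPLC-MS/MS against spiked calibrators. Brain/plasma given as percentage.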

Series [2] in a line: Selectivity ratio of Ki for alpha1-adrenergic receptor in rat frontal cortex membrane to Ki for human 5-HT7 receptor. The series is classed as cell membranes.
The nature of series [3]: Metabolic stability in rat liver microsomes after 60 mins by HPLC-MS/MS analysis. The series is classed as ADME, Microsome. The settings on record: read-out: Stability. The method in brief: (§2)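 Test compound at 100 nM final incubated with rat or human liver microsomes (0.33 mg/mL) at 37 °C for 0, 5, 15, 30 and 60 min. Buffer Tris-HCl pH 7.4 with Mg2+ and BSA. Reaction started with NADPH and stopped with ice-cold MeOH. Parent compound measured by HPLC-MS/MS, positive-ion MRM.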
(Liver microsomes are a subcellular fraction often used to study metabolism.)

Series [4] in a line: Selectivity ratio of Ki for 5-HT1A receptor in rat frontal cortex membrane to Ki for human 5-HT7 receptor. The series is classed as cell membranes.
The nature of series [5]: Plasma concentration in NMRI mouse at 1 mg/kg, ip after 30 mins by HPLC-MS/MS analysis. More on the design: dose 1 mg/kg, route intraperitoneal. The series is classed as ADME, organism-based. The method in brief:
as §1

Series [6] in a line: Drug level in NMRI mouse brain at 3 mg/kg, ip after 30 mins by HPLC/MS/MS analysis. The series is classed as ADME, organism-based. Also on record: dose 3 mg/kg, route intraperitoneal. The settings on record: read-out: Drug uptake. The method in brief:
as §1

Series [7] is described as follows: Drug level in NMRI mouse brain at 1 mg/kg, ip after 30 mins by HPLC/MS/MS analysis. The series is classed as ADME, organism-based. More on the design: dose 1 mg/kg, route intraperitoneal. The settings on record: read-out: Drug uptake. The method in brief: as §1
Series [8] can be described thus: Drug level in NMRI mouse brain at 10 mg/kg, ip after 30 mins by HPLC/MS/MS analysis. The series is classed as ADME, organism-based. The settings on record: read-out: Drug uptake. Also on record: dose 10 mg/kg, route intraperitoneal. The method in brief:
as §1

Series [9] is described as follows: Metabolic stability in human liver microsomes after 60 mins by HPLC-MS/MS analysis. The series is classed as ADME, Microsome. The settings on record: read-out: Stability. In outline: as §2
A short description of series [10]: Plasma concentration in NMRI mouse at 10 mg/kg, ip after 30 mins by HPLC-MS/MS analysis. The series is classed as ADME, organism-based. More on the design: dose 10 mg/kg, route intraperitoneal. In outline: as §1
In series [11] the target is T1, 5-hydroxytryptamine receptor 1A (Rattus norvegicus) (UniProt P19327).
T1 sequence (whole entry): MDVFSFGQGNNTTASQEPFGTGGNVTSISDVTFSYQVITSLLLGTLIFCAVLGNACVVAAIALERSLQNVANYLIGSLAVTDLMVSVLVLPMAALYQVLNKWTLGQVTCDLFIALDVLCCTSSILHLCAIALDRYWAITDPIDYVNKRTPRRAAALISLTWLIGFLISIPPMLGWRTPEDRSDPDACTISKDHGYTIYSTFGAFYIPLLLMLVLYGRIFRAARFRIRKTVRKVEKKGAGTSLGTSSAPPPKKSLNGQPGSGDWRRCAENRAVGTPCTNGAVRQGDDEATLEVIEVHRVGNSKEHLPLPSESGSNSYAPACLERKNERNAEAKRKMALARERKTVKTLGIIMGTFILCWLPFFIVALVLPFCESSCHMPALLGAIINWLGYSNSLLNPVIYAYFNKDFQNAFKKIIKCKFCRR
Put plainly: Displacement of [3H]8-OH-DPAT from 5-HT1A receptor in rat frontal cortex membrane at 10^-7 M after 45 mins by scintillation counting. The series is classed as cell membranes.

Series [12] has as its target T2, Adrenergic receptor alpha-1 (Rattus norvegicus, UniProt P15823+P23944+P43140).
T2 sequence (P15823 whole entry): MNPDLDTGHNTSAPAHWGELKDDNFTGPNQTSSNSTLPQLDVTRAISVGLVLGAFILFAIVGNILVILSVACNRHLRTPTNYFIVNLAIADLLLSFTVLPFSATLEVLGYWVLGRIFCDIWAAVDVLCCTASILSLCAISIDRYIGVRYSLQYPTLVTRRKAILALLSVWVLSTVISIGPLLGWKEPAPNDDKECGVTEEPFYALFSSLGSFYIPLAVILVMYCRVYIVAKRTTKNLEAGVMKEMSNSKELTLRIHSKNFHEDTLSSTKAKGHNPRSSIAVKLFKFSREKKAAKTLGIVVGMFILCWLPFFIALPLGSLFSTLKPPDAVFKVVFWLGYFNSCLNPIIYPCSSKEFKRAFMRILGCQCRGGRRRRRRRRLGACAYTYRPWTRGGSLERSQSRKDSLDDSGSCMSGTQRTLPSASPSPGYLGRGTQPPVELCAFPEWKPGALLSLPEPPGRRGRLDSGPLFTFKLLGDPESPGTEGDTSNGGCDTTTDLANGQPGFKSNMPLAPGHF
T2 sequence (P23944 whole entry): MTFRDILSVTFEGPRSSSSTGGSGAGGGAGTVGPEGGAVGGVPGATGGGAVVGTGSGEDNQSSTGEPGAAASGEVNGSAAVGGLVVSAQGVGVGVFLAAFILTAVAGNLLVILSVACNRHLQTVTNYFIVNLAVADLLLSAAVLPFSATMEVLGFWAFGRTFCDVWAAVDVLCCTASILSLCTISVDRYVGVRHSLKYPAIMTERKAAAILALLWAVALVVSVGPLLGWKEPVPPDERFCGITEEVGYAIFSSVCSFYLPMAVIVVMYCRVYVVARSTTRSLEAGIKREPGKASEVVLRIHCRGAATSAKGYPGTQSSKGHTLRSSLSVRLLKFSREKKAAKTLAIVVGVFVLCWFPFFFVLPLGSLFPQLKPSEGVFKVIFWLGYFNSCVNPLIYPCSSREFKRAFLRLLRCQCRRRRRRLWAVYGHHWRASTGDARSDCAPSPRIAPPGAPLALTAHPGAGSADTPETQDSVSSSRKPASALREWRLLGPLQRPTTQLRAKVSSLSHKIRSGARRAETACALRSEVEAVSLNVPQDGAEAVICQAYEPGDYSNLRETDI
T2 sequence (P43140 whole entry): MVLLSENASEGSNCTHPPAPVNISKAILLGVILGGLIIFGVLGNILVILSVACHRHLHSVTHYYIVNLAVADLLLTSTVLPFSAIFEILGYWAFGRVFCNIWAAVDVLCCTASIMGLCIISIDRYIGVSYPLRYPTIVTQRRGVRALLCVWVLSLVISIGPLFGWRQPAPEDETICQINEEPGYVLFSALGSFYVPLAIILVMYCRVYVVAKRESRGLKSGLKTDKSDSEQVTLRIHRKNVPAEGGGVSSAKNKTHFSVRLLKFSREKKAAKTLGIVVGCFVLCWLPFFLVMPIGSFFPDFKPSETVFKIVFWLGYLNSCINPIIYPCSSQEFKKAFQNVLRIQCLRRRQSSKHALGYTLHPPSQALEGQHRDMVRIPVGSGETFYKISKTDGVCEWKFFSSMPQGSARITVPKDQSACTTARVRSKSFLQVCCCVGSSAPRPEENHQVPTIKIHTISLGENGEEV
Put plainly: Displacement of [3H]prazosin from alpha1-adrenergic receptor in rat frontal cortex membrane after 45 mins by scintillation spectrometry. The series is classed as cell membranes. In outline:
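Rat frontal cortex tissue frozen on dry ice, homogenised in 50 mM Tris-HCl pH 7.7 and washed by centrifugation. [3H]prazosin at 0.6 nM; 10 μM prazosin defines nonspecific binding. 45 min at 25 °C, GF/B filtration, scintillation counting. Triplicates; Ki from two nine-concentration curves fitted to a single-site model.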

Series [13] has as its system Mus musculus. In words: Anxiolytic activity in ip dosed NMRI mouse assessed as behavioral activity administered 30 mins prior to test measured up to 5 mins by light-dark test. The series is classed as functional. The settings on record: read-out: MED. The method in brief: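 Male NMRI mice, 25–33 g, housed in the dark, dosed ip 30 min before test. Each mouse placed in the centre of the lit side of an automated two-compartment chamber under a 2-lx light. Activity recorded for 5 min: time in each area, transitions, horizontal and vertical activity. Means ± SEM, one-way ANOVA with Duncan's test; MED reported.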

The target of series [14] is T3, 5-hydroxytryptamine receptor 1A (Rattus norvegicus, UniProt P19327).
T3 sequence (P19327 whole entry): T1 sequence (whole entry)
In words: Displacement of [3H]8-OH-DPAT from 5-HT1A receptor in rat frontal cortex membrane after 45 mins by scintillation counting. The series is classed as cell membranes. The method in brief: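 Membranes from adult rat frontal cortex, prepared in 50 mM Tris-HCl pH 7.7 with washes and a 37 °C preincubation. Incubation buffer: 6.66 mM CaCl2, 16.66 μM pargyline, 0.166% ascorbic acid. Ligand 1.5 nM [3H]8-OH-DPAT; 10 μM 5-HT defines nonspecific binding. 45 min at 25 °C, GF/B filtration, scintillation counting. Triplicates; Ki from two nine-point curves, single-site fit.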
(Displacement assays read how much labelled ligand stays bound in the presence of the test substance.)

For series [15], the system named is Mus musculus. Put plainly: Antidepressant activity in ip dosed NMRI mouse assessed as decrease in immobility time administered 30 mins prior to test measured last 4 mins of 6 mins testing period by forced swimming test. The series is classed as functional. The settings on record: read-out: MED. In outline:
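Mice given drug or vehicle ip 30 min before test. Each mouse placed in a 17.7 cm high, 12 cm diameter glass cylinder holding 25 °C water to 12.5 cm depth, four mice at a time. Immobility (floating, only movements keeping head above water) timed over the last 4 min of a 6 min session.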

As to `CCC1(CCCCN2CCN(c3ccc(Cl)cc3)CC2)C(=O)Nc2ccccc21` (stereo not given), the concentration at 0.5 h in [1] is 245 nM; in series [5], 70 nM; in series [6] it was 141 nM; in [7] it was 42 nM; in series [8], 379 nM; in series [10] it was 399 nM. Besides, the values for the Ratio Ki in [2] and in series [4] were 245 and more than 100, respectively. Moreover, the remaining at 1 h turned out to be 9% in [3] and 34% in series [9]. This compound also showed an inhibition in [11] of 11%. The same compound displayed a Ki in [12] of 93 nM. Further, the minimal effective dose with Mus musculus [13] was more than 10 mg/kg.
With `CCC1(CCCCN2CCN(c3ccc(Cl)cc3)CC2)C(=O)Nc2ccc(F)cc21` (stereo not given), the concentration at 0.5 h in [1] was found to be 211 nM; in series [5], 44 nM; in [6] it was 186 nM; in [7] it was 51 nM; in series [8], 342 nM; in series [10], 271 nM. For the same compound, the results for the Ratio Ki in [2] and in series [4] were 68 and more than 100, respectively. The remaining at 1 h worked out at 17% in series [3] and 36% in series [9]. In addition, the inhibition in series [11] came out at 9%. Further, the Ki in [12] was determined as 190 nM. In the series with Mus musculus [13], the minimal effective dose was more than 10 mg/kg.
As for `O=C1Nc2ccccc2C1CCCCN1CCN(c2cccc(Cl)c2)CC1` (stereo not given), the concentration at 0.5 h in [1] came out at 114 nM; in series [5], 21 nM; in series [6], 827 nM; in series [7], 216 nM; in [8], 4310 nM; in [10], 744 nM. Also, the Ki is 66 nM in [14] and 26 nM in series [12]. The values for the Ratio Ki in series [2] and in [4] were 53 and 135, respectively. The remaining at 1 h came to 9% in series [3] and 39% in series [9]. Further, in the series with Mus musculus [13], the minimal effective dose is more than 10 mg/kg.
In the case of `CCC1(CCCCN2CCN(c3ccc(Cl)cc3)CC2)C(=O)Nc2cc(F)ccc21` (stereo not given), the concentration at 0.5 h in [1] was determined as 130 nM; in series [5], 46 nM; in series [6], 99 nM; in [7], 33 nM; in series [8] it was 135 nM; in series [10], 177 nM. The Ratio Ki in series [2] is 272; in series [4] it was more than 100. Moreover, the remaining at 1 h is 9% in series [3] and 29% in series [9]. Also, the inhibition in series [11] is 9%. The compound further gave a Ki in [12] of 215 nM. The minimal effective dose in the series with Mus musculus [13] is more than 10 mg/kg.
With `CCC1(CCCCN2CCN(c3ccc(F)cc3)CC2)C(=O)Nc2ccccc21` (stereo not given), the concentration at 0.5 h in [1] came out at 178 nM; in series [5], 34 nM; in series [6], 431 nM; in series [7], 62 nM; in [8], 364 nM; in series [10], 168 nM. In addition, the Ratio Ki in series [2] was 91; in series [4] it was more than 100. In addition, the remaining at 1 h in series [3] came to 8%; in series [9], 34%. Moreover, the minimal effective dose in the series with Mus musculus [15] is more than 10 mg/kg. Besides, the inhibition in series [11] came out at 10%. Besides, in series [12], the inhibitory constant (Ki) stood at 39 nM.
